# Shown are actives, neighbours in structure and some others; about 5.5% of the full set was active somewhere.
# STAT3 act – STAT3 signaling activation; AID 871; U3A cells, IL-6 STAT3-luciferase reporter, luminescence; 100% = signal with IL-6 EC80 alone; 0.91% of 190,000 active; activation (% of control), % at 5.6 µM;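 active means activation above the screen-wide mean of compound activation plus 3 SD, cut at about 130% in these data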;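 further: 0% = background luminescence of wells with medium and substrate only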
#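 Material: human U3A cells carrying STAT3-luciferase construct. Measured by: reporter luminescence signal. Timing: compound 1 h, then IL-6 6 h at 37 °C.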
# STAT1 blocker – inhibitors of IFN-gamma induced STAT1 signaling | 0.35% of 200,000 active | inhibition, % at 5.5 µM | NIH 3T3 STAT1-luciferase reporter, luminescence;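 active means inhibition above a set limit, the mean inhibition across all tested compounds plus 3 SD, cut at about 34% in these data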;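 further: 0% = IFN-gamma with DMSO and 100% = IFN-gamma with 300 µM nifuroxazide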
# STAT3 blocker – inhibitors of IL-6 induced STAT3 signaling | inhibition, % at 5.5 µM | 0.89% of 190,000 active | AID 862 | U3A cells, IL-6 STAT3-luciferase reporter, luminescence; host cell line lacks STAT1;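 active means inhibition above the mean inhibition across all screened compounds plus 3 SD, cut at about 44% in these data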;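 further: 0% = DMSO only wells and 100% = 100 µM nifuroxazide control wells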
# KCC2 mod – KCC2 (human) Cl- transport modulation; 2.2% of 190,000 active; KCC2 cells, thallium flux FluoZin-2 fluorescence; Q9H2X9; B-score of Tl+ flux slope (higher = more flux/activation; lower = inhibition) at 10 µM;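 active means thallium flux slope and its plate-corrected score both differing from the plate sample mean at a set confidence after two filtering rounds, in either direction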;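 further: slope of fluorescence scaled to starting intensity during 10 to 20 s after thallium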
# Target sequence (Q9H2X9 whole entry, looked up): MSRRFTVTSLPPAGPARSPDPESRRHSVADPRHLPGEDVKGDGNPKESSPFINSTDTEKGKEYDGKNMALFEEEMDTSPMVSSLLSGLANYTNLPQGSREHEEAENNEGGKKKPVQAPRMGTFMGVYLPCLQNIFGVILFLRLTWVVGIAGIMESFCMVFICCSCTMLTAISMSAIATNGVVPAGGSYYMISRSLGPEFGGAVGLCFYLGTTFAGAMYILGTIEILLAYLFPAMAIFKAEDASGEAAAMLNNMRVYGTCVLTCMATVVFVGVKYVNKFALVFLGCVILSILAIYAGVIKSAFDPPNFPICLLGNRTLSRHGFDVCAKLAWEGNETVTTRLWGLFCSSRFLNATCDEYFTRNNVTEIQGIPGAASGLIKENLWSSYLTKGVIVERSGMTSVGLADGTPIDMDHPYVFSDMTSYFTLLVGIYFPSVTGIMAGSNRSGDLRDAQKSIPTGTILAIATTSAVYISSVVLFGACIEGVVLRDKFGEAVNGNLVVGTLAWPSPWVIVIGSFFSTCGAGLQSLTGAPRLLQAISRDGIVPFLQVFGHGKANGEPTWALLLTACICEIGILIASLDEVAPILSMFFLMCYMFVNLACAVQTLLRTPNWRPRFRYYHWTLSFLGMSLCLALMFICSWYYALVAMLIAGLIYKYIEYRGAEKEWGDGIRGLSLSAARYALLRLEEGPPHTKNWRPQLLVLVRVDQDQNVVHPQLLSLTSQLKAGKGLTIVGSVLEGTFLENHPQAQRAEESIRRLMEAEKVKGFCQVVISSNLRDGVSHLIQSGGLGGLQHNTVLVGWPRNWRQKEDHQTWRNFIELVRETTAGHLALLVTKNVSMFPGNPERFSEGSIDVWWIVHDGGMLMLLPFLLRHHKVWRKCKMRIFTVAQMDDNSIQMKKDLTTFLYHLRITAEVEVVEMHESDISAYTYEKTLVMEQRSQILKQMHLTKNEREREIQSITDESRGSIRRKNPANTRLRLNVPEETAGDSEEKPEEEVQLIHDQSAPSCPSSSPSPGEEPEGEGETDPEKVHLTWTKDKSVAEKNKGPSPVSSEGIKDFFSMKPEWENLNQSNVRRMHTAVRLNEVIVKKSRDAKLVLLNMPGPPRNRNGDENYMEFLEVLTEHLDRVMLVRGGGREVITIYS
# HSV replic up – increases HSV replication in cells | HSV replication augmentation in cells, fold increase | maximum fold increase | 0.005% of 220,000 active | AID 1956; in the data active means maximum fold increase above about 1.5; inconclusive means no clear call, values can overlap the other calls; tested in PC3 cells
# STAT1 act – STAT1 signaling activation. NIH 3T3 STAT1-luciferase reporter, IFN-gamma, luminescence; 100% = IFN-gamma alone, no compound. activation (% of control), % at 5.5 µM. 2.6% of 200,000 active. AID 932;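 active means activation above the screen-wide mean activation plus 3 SD, cut at about 130% in these data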;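 further: raw ratio to IFN-gamma control signal so 100% means no change and 0% no light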
# STAT1 activ conf – confirmation of STAT1 signaling activators; shares compounds with STAT1 act; NIH 3T3 STAT1-luciferase reporter, IFN-gamma potentiation, luminescence; 100% = IFN-gamma EC80 alone, no compound; activation (% of control), % at 5.7 µM; 97% of 1,200 active; AID 1262;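 active means activation above a set limit carried over from the earlier primary STAT1 screen, cut at about 140% in these data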;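 further: simple ratio to median IFN-gamma plus DMSO wells so 0% means no light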
# NFkB act STAT1ct – activates NF-kappaB, counter-screen to STAT1 activators | shares compounds with STAT1 act | HEK293T NF-kB luciferase reporter, TNF-alpha stimulated, luminescence; 100% = TNF-alpha with vehicle only | activation (% of control), % at 5.7 µM | 43% of 1,200 active | AID 1306;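 active means activation above the mean of solvent-only control wells plus 3 SD, set per campaign, cut at about 130% in these data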;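 further: TNF-alpha given at a submaximal dose yielding about 80% of full reporter signal; values are well signal over median control so 100% means no change and 0% no light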
# STAT3 act STAT1c – activates human STAT3, counter-screen to STAT1 activators. activation (% of control), % at 5.7 µM. AID 1316. U3A cells STAT3-luciferase reporter, IL-6, luminescence; cells lack STAT1; 100 = IL-6 alone, no compound effect. shares compounds with STAT1 act. 46% of 1,200 active;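 active means activation above the solvent-only control well mean plus 3 SD, set per plate batch, cut at about 110% in these data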;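 further: 0% = no luminescence and 100% = median IL-6 plus DMSO wells; higher means more STAT3 reporter activation so hits are non-selective activators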
# Starred values were filed as active, the others as inactive; i = inactive; ? = inconclusive; . = no result shown.
SMILES,STAT3 act,STAT1 blocker,STAT3 blocker,KCC2 mod,HSV replic up,STAT1 act,STAT1 activ conf,NFkB act STAT1ct,STAT3 act STAT1c
Cc1ccc2nc(Cl)c(CNCc3ccccc3)cc2c1,105,-11,-3,-0.77,i,109,.,.,.
Cc1cc2cc(C)c3nnc(SCC(=O)Nc4ccc(S(=O)(=O)N5CCCCC5)cc4)n3c2cc1C,95,7,3,-0.34,i,94,.,.,.
Cc1ccc(SCCC(=O)N/N=C/c2cccnc2)cc1,101,0,1,-0.028,i,98,.,.,.
CC(=Nc1ccccc1)c1sc2ccccc2c1O,124,-99,-23,-0.9,?,190*,228*,133*,150*
O=C(CSc1nnc(CCCN2C(=O)c3cccc4cccc(c34)C2=O)n1-c1ccccc1)N1CCN(CCO)CC1,97,-4,3,0.05,i,103,.,.,.
COc1cc(SC)ccc1C(=O)Nc1ccc(C)cc1C,104,-60,-2,-0.73,i,153*,189*,131,106
Cc1ccc(NC(=O)COc2ccccc2C=O)cc1Cl,107,-113,-4,-0.71,i,200*,209*,137*,109
COc1ccccc1NS(=O)(=O)c1cccc2nsnc12,.,.,.,0.036,i,.,.,.,.
CCOc1nc(Nc2ccc(OC)c(Cl)c2)nc(N2CCN(c3ccc(OC)cc3)CC2)n1,84,1,23,.,i,99,.,.,.
CC(=O)C(/C=N/c1cc(-c2ccc(C)cc2)nn1-c1ccccc1)=C(\C)O,104,-66,-8,-0.02,i,159*,161*,127,94
Fc1ccccc1N1CCN(c2cnc3ccccc3n2)CC1,89,-64,13,-0.86,i,168*,245*,121,99
Cc1cccc(N=C/C(C(=O)C(F)(F)F)=C(\O)c2ccco2)c1,99,-70,7,-0.029,i,163*,173*,132,123*
COc1cc(CNC2CCCCC2OC)cc(OC)c1OC (centres undefined),106,-1,-4,0.47,i,101,.,.,.
O=C(CC1Nc2ccccc2NC1=O)c1ccccc1 (centres undefined),128,-61,-29,0.87,i,156*,206*,130,165*
Cc1ccc(N2CC(C(=O)Nc3ccc(C)c(S(=O)(=O)N(C)C)c3)CC2=O)cc1 (centres undefined),87,2,17,-0.63,i,98,.,.,.
CCOc1ccc(C(=O)CN2CCN(S(=O)(=O)c3ccc(OC)cc3)CC2)cc1,101,9,3,0.44,i,92,.,.,.
CC(=O)c1ccc(S(=O)(=O)Nc2ccc(-c3cn4c(n3)SCC4)cc2)cc1,99,-2,5,0.75,i,101,.,.,.
COc1ccc(/C=C/C(=O)Nc2ccccc2)cc1OC,95,-53,10,-1.3,i,152*,163*,126,104
Cc1cc2nc(CCN(C(=S)NCC3CCCO3)C3CCCC3)[nH]c2cc1C (centres undefined),108,1,-4,-3.7,i,98,.,.,.
Cc1cccnc1Nc1nc(-c2ccccn2)cs1,102,-156,-2,-0.014,i,256*,261*,168*,109
CCc1ccc(C2=NN(S(C)(=O)=O)C(c3cccs3)C2)cc1 (centres undefined),126,-62,-27,-0.096,i,156*,218*,142*,129*
CCNC(=S)N1N=C2c3ccccc3CCC2C1c1ccc(F)cc1 (centres undefined),.,.,.,-0.68,i,.,.,.,.
CS(=O)(=O)N1CCCC(C(=O)Nc2ccc(F)cc2F)C1 (centres undefined),100,-1,3,-0.027,i,99,.,.,.
COc1ccc2c(c1)oc(=O)c1cc(OC)ccc12,.,-60,.,-1.7,i,153*,152*,124,103
COc1ccccc1NC(=O)COc1ccc(Br)cc1CO,82,-12,22,.,i,111,.,.,.
SMILES,STAT3 act,STAT1 blocker,STAT3 blocker,KCC2 mod,HSV replic up,STAT1 act,STAT1 activ conf,NFkB act STAT1ct,STAT3 act STAT1c
O=C(N/N=C/c1ccc(OCc2ccccc2)cc1)c1ccncc1,96,-5,8,-4.1,i,103,.,.,.
CCOc1ccc(C(C)NC(=O)c2cccc(F)c2)cc1 (centres undefined),92,8,10,0.42,i,93,.,.,.
CCOC(=O)CSc1nc2ccc(C)cc2cc1C#N,105,-62,2,.,i,157*,221*,142*,106
O=C(Nc1ccc(S(=O)(=O)N2CCOCC2)cc1)c1ccc(Cl)cc1,.,.,.,0.017,i,.,.,.,.
Cc1ccc(C(C(=O)NCc2ccco2)N(C(=O)Cc2cccs2)c2cccnc2)cc1 (centres undefined),112,0,-8,-0.43,i,100,.,.,.
COc1ccc(C(=O)Nc2ccc3cn[nH]c3c2)c(OC)c1,109,-71,-10,-0.89,i,164*,185*,134*,116*
CCOc1cc(N2CCOCC2)c(OCC)cc1NC(=O)CN1CCCC1,103,3,-1,0.2,i,97,.,.,.
CCNc1nc(N)nc(-c2cc(Cl)ccc2O)n1,77,-104,29,.,i,196*,288*,145*,167*
Cc1ccc(NC(=O)c2ccc(OC(=O)COc3ccc(Cl)cc3C)cc2)cc1,104,-66,-8,0.46,i,159*,167*,128,119*
Oc1[nH]c2ccccc2c1C=Nc1ccc2c(c1)OCCO2,70,-85,37,0.75,i,187*,346*,137*,106
N/C(=N\OC(=O)c1cccc(F)c1)c1ccccc1,116,-73,-6,-2.3,.,166*,169*,123,114*
Cc1cccc(Nc2nc(-c3cccs3)cs2)n1,121,-76,-22,-0.76,i,179*,261*,147*,144*
c1ccc(-n2cnc3cc(NCc4cccs4)ccc32)cc1,99,-76,5,-1.9,i,169*,249*,133*,106
Cc1ccc2nc(-c3ccc(NC(=O)CCN4C(=O)c5ccccc5C4=O)cc3)sc2c1,71,-66,31,0.094,i,160*,153*,99,60
CC(C)=CCN1CCN(Cc2cc(F)ccc2-n2nc(C)cc2C)CC1CCO (centres undefined),106,4,-1,0.69,i,96,.,.,.
CCN(CC)c1ccc(N=Nc2nn(C)c(C)c2[N+](=O)[O-])cc1,82,-88,21,-0.58,i,178*,222*,140*,107
CCNC(=O)NC(=O)COC(=O)c1ccccc1SCC(=O)NC(=O)NCC,122,-22,-14,1.1,i,120,.,.,.

# Compound activity: PubChem BioAssay, several laboratories
